Values after ≈ are worked out from the molar mass of the structure shown.

As a reminder, the IC90 is the concentration needed for an effect of 90%. For orientation: MIC means the least concentration at which growth counts as inhibited.

Series [1] relates to S. aureus. Nature of the series: MIC determination against S. aureus in RPMI. It is filed as cell-based, Staphylococcus aureus. The conditions noted are these: for ^CuMIC (S. aureus): MIC in 50 μM copper supplemented medium.
Series [2] deals with S. aureus strain LAC carrying pHluorin. It is filed as cell-based, Staphylococcus aureus. The conditions noted are these: mildly acidic medium (pH 6.2).
The next series deals with THP-1 monocytic cells. The experiment in a line: Toxicity testing on THP-1 monocyte cells. Format: cell-based, human. The following applies: 24 h.
The nature of series [3]: Determination of binding constants by UV/Vis. The conditions noted are these: 25 uM HEPES buffer pH 7.2.
Series [4] deals with methicillin resistant S. aureus strains. Nature of the series: MIC against clinically isolated MRSA strains. The conditions noted are these: 5 clinically isolated MRSA strains, 50 μM Cu. It is filed as cell-based, Staphylococcus aureus.
The test system of series [5] is preformed S. aureus biofilms. Nature of the series: Biofilm eradication assay. Format: cell-based, Staphylococcus aureus. The following applies: preformed S. aureus Newman biofilms, 24 hours treatment.
Another series has as its target T1, GAPDH (Staphylococcus aureus, UniProt Q6GIL8).
T1 sequence (Q6GIL8 1-336): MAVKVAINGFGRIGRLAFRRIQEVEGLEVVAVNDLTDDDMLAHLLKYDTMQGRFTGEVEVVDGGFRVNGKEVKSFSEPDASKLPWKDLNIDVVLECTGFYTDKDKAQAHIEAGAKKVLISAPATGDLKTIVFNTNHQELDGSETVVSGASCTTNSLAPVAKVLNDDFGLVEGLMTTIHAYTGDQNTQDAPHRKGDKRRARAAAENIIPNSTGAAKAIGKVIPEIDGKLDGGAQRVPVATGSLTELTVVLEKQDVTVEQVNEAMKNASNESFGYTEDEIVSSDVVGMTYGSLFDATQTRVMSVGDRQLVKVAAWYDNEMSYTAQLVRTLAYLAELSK
The experiment in a line: GAPDH activity in lysates of treated bacteria. Format: cell-based. The conditions noted are these: 30 minutes treatment; 50 µM Cu, 10 µM PZP-915, 10 µM 915+50 µM Cu. In short, it runs like this:
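After the 30 min treatment, bacteria washed to remove extracellular copper, then lysed. GAPDH activity measured in the lysates.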

The test system of series [6] is S. aureus. Nature of the series: Time to death assay and bactericidal activity. Format: cell-based, Staphylococcus aureus. The conditions noted are these: for mode of action (bactericidal vs bacteriostatic): CFU.
Series [7] in a line: Toxicity testing on THP-1 monocyte cells. The following applies: human, THP-1 monocytic cells. Format: cell-based, human.
The test system of a further series is S. aureus Newman. The experiment in a line: Membrane potential, DiOC2. It is filed as cell-based, Staphylococcus aureus. The following applies: within 30 min; 10 μM PZP-915 and/or 50 μM Cu.

As for Iron, in the series on S. aureus [1] (metal alone), the “concentration up to which no toxicity to S. aureus was observed” value is on record as over 3.2 mM.

Regarding “Carbonyl cyanide m-chlorophenyl hydrazine [CCCP, reference compound]”, the “change of intracellular pH” value in series [2] is “almost instantaneous pH drop”.

For `CNC(=S)NN=CC=NNC(=S)NC` [GTSM], the “^CuIC90 (THP1)” value in the series on THP-1 monocytic cells (IC90 in the presence of 25 μM copper) was 0.15 µM. For the same compound, the IC90 in the series on THP-1 monocytic cells (read-out: IC90 (THP1), 90% inhibition relative to untreated controls, no Cu) is over 10 µM. Further, the “^CuMIC (S. aureus)” value with S. aureus [1] came to 0.3 µM.

As to `Cc1nn2c(=O)cc(Cc3ccccc3)[nH]c2c1-c1ccc(Cl)cc1` [PZP-915, 5‐benzyl‐3‐(4‐chlorophenyl)‐2‐methyl‐4H,7H‐pyrazolo[1,5‐a]pyrimidin‐7‐one], in series [3], the “binding constant, 1st order reaction of copper binding” value was 3.8×10^5 Lmol^−1; the “binding constant, 2nd order complex with copper” value is reported as 6.18 Lmol^−1; the “binding constant, 3rd order complex with copper” value is 47.65 Lmol^−1. The “MIC against MRSA strains in comparison to S. aureus Newman” value in [4] is reported as “no difference”. Besides, in [2], the “change of intracellular pH” value is given as “no or only a minor impact”. In addition, in [5], the “concentration for complete eradication of S. aureus in biofilms” value was 0.6 µM. For the same compound, at GAPDH, the “GAPDH activity in cell lysates” value is “did not alter GAPDH activity”. The “time to achieve complete inhibition of growth” value in the series with S. aureus [6] (0.6 µM PZP-915 in the presence of 50 µM Cu) amounted to 2 h. The recoverable viable bacteria entry in the series on S. aureus [6] (24h treatment, 50 μM Cu added, consistent with bactericidal activity) is on record as “no viable cells could be recovered”. Also, the “mode of action (bactericidal vs bacteriostatic)” value in the series on S. aureus [6] (24h treatment, presence of 50 μM Zn) is “bacteriostatic”. Also, in the series with S. aureus [6] (24h treatment, standard medium, absence of Cu), the “mode of action (bactericidal vs bacteriostatic)” value is on record as “bacteriostatic”. In the series with S. aureus [6] (dose-matrix, 0.6 µM PZP-915), the “Cu concentration required to display similar potency” value came out at 50 µM. For the same compound, the “Cu concentration required to exert potent antibacterial properties” value with S. aureus [6] (dose-matrix, 10 µM PZP-915) worked out at 1.25 µM. The same compound displayed an IC90 at 24 h in [7] of over 40 µM. Further, in the series with S. aureus [1] (50 μM Cu, 500 μM BCS), the “activity in medium supplemented with both Cu and BCS” value is recorded as “about the same as in standard medium”. In addition, the “effect of Fe on activity” value in the series on S. aureus [1] (50 μM Fe supplemented medium) is listed as “no effect”. The “improvement of activity by Zn in comparison to standard medium” value in the series on S. aureus [1] (50 μM Zn supplemented medium) is 4 fold. Moreover, in the series on S. aureus [1] (500 μM BCS, no Cu supplementation), the “impact of BCS addition to standard medium on activity” value is “no impact”. In addition, the “^CuMIC (S. aureus)” value with S. aureus [1] is 0.6 µM. The MIC in the series with S. aureus [1] (Staphylococcus aureus, read-out: MIC (S. aureus)) was determined as 5 µM (≈ 1.75 µg/mL). The “effect on membrane potential (DiOC2(3) red/green ratio)” value in the series on S. aureus Newman was “decreased the membrane potential, although to a much lesser extent”.
